Results reported in ChEMBL document CHEMBL4513216, “Probing the Open Global Health Chemical Diversity Library for Multistage-Active Starting Points for Next-Generation Antimalarials” (ACS Infect Dis, 2020).

Assay: Toxicity liver stage against HepG2, at 10uM
Type: cell-based
Design: test concentration 10 uM, cell line HepG2-A16-CD81EGFP
Settings: human, HepG2-A16-CD81EGFP cells; read-out: INHIBITION
Outline: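 Uninfected HepG2-A16-CD81EGFP cells, 3 × 10^3 per well, 1536-well, plated on prespotted compound at 10 μM final, parasite-free screening media added to match infected plates; puromycin 10 μM positive, DMSO 0.5% negative; run in parallel with 48 h PbLuc assay at 37 °C, 5% CO2; viability by CellTiter-Glo luminescence, normalized to controls.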

| Structure (SMILES) | cytotoxicity at 10 µM [%] |
| --- | --- |
| COc1ccc(C(=O)N2Cc3c(Cn4ccnc4)nn(C)c3C2)cc1 | 4.89 |
| Cc1cc(C(=O)NCCN2CCCC(C)C2)nn1C(C)(C)C (stereo unspecified) | 9.34 |
| Cn1ccc(N2CCCC(NC(=O)c3ccsc3)C2=O)n1 (stereo unspecified) | -3 |
| CS(=O)(=O)N1CCCC(Cc2cncc(Br)c2)CC1 (stereo unspecified) | 2.16 |
| CNC(=O)CS(=O)(=O)C1CCN(S(=O)(=O)c2ccccc2Br)CC1 | -18.3 |
| COc1cc(N2C[C@@H]3COC[C@@H](Cc4nc(C)no4)[C@@H]3C2)ncn1 | -105 |
| Cc1ccccc1OCCC(=O)N1CCCC(n2cncn2)C1 (stereo unspecified) | -17.6 |
| Cc1n[nH]c(=O)c2c(NC(=O)CN3CCOCC3)oc(C)c12 | -7.95 |
| Cc1n[nH]cc1C(=O)N1CCCC(n2nnc3cc(F)ccc32)C1 (stereo unspecified) | -2.91 |
| CCN(C)C[C@@H]1CN(S(=O)(=O)c2ccc(C#N)cc2)C[C@@H]1CO | 13.5 |
| CC(C)O[C@H]1CN(C(=O)CCN2CCCCO2)C[C@@H]1O | -7.12 |
| CN1CCOC(CNC(=O)COc2ccc(F)cc2F)C1 (stereo unspecified) | -5.51 |
| Cc1ccc(S(=O)(=O)N2Cc3c(CN(C)C)nn(C)c3C2)cc1 | 2.32 |
| CO[C@@H]1CCN(Cc2c(C)noc2C)[C@@H]2CN(Cc3ccco3)C[C@@H]21 | 8.64 |
| CN(CC(=O)NC1CCOCC1)C1CCCN(c2cccnn2)C1 (stereo unspecified) | -8.97 |
| Cc1nc(C)c(CC(=O)Nc2nnc(C3CC3)s2)c(=O)[nH]1 | -11.2 |
| Fc1cccc(F)c1Cn1c(C2CCCNC2)cc2cccnc21 (stereo unspecified) | 2 |
| CC(=O)N1CC[C@H]2OCC[C@@H](C(=O)NCc3ccco3)[C@H]2C1 | -81.5 |
| Cn1c(=O)oc2cc(S(=O)(=O)N3CCC(c4ccccc4)C3)c(Cl)cc21 (stereo unspecified) | 12.4 |

| Structure (SMILES) | cytotoxicity at 10 µM [%] |
| --- | --- |
| O=C(c1sccc1C1CC1)N1CCCN(c2cccnn2)CC1 | -8.67 |
| COC(=O)c1ccnn1COc1ccc(Cl)cc1 | -14.8 |
| Fc1ccc2[nH]c(CO[C@H]3CN(CC4CC4)C[C@H]3F)nc2c1 | -2.74 |
| Cc1ccc([C@]2(O)CC[C@H]3CN(Cc4ccc(Cl)cc4Cl)C[C@H]32)nc1 | 8.32 |
| COc1cc(/C=C/c2ncc(C(=O)O)s2)cc(OC)c1 | -3.86 |
| COc1c(C)cnc(CNC(=O)c2cc(C)nc3c2c(C)nn3C)c1C | -1.28 |
| O=C(Cc1cccc(O)c1)N1CCCC(OCc2cccnc2)C1 (stereo unspecified) | 1.5 |
| O=C(CCc1nc(Cl)n[nH]1)N[C@H]1CC[C@H]1NC1Cc2ccccc2C1 | -1.74 |
| CNc1ccc(C)cc1C(=O)N[C@H]1C[C@H]2CN(C)CCN2C1 | -4.57 |
| COc1ncccc1CN1CCC2(CC1)CN(c1ccccn1)CCO2 | -6.6 |
| Cc1nc2cc(F)ccc2cc1C(=O)N1CCN(CC(C)O)CC1 (stereo unspecified) | 2.49 |
| O=C(c1cnccn1)N1CCCC2(CCN(Cc3ccsc3)CC2)C1 | 1.55 |
| CC(C)[C@@H]1CN(c2ccc(F)cn2)C[C@H]1NS(C)(=O)=O | 3.69 |
| Cc1nc(CN2CCc3ncnc(C4CCOC4)c3CC2)cs1 (stereo unspecified) | 3.05 |
| COCC1CN(C(=O)Nc2cc(Br)ccc2F)CCO1 (stereo unspecified) | -0.749 |
| COc1cccc(N2CCN(Cc3cccc(CCN)c3)CC2=O)c1 | -1.42 |
| COCCSCC(=O)NCc1ccc(N(C)C)cc1 | 19 |
| CC1CN(c2ccc(NC(=O)Cn3cccn3)cc2)CCO1 (stereo unspecified) | 3.94 |
| C=Cn1ncc(CN2CCc3nc(-c4ccncc4)nc(O)c3C2)c1C | -4.45 |

| Structure (SMILES) | cytotoxicity at 10 µM [%] |
| --- | --- |
| Cn1c(=O)oc2ccc(Nc3ncc(C#N)cc3Cl)cc21 | -1.21 |
| CC(NCC(=O)N1CCc2sccc2C1)c1ccccc1F (stereo unspecified) | 1.8 |
| CSCc1cccc(S(=O)(=O)N2CCSCC2)c1 | 14.3 |
| COc1ccc2c(c1)OCC(CNC(=O)c1cc(C(C)C)on1)C2 (stereo unspecified) | 0.0723 |
| CCC(CO)N(Cc1cccs1)C(=O)CSC (stereo unspecified) | 4.78 |
| CO[C@H]1CN(C(=O)c2cccnc2)[C@@H]2CCCO[C@H]12 | 5 |
| CC(C)Oc1ccccc1CNC(=O)c1[nH]ncc1Br | 17.5 |
| O=C(c1ccncc1)N1CCC(Cc2cnc3[nH]ccc3c2)CC1 | -1.86 |
| CN(c1cccnn1)C1CCN(C(=O)c2ccc3c(c2)COC3)CC1 | -12 |
| COc1ccccc1CN(Cc1cccs1)S(=O)(=O)N(C)C(C)C | -46.7 |
| CC(C)c1ccc(C(C)N2CCCN(C(N)=O)CC2)cc1 (stereo unspecified) | -4.24 |
| CCc1ccc(NC(=O)c2ncc(C(N)=O)cc2Cl)cc1F | -9.86 |
| O=C(O)c1ccnc2c(Br)cccc12 | 8.02 |
| CC(C)(C)C(O)CN1CCN(Cc2cccc(C#N)c2)CC1 (stereo unspecified) | 3.7 |
| COc1cccc(-c2noc(C3CCN(CC4CCCCC4)C3)n2)c1 (stereo unspecified) | -3.44 |
| c1cncc(COCc2nnc3n2CCN(Cc2ccoc2)C3)c1 | -11.2 |
| NS(=O)(=O)c1ccc(F)c(C(=O)NCCSC2CCCCC2)c1 | 4.69 |
| Cc1oncc1C(=O)NCc1cc(=O)n2c(n1)CN(CC1CC1)CCC2 | -4.5 |
